Assay [1] deals with Adenosine receptor A1 (Mesocricetus auratus). The assay can be described thus: Loss of specific binding of [3H]CPX to the A1-adenosine receptor of DDT1 MF-2 (DDT) cells at a concentration of 1 uM.
The test system is the same in assay [2]. The assay can be described thus: Loss of specific binding of [3H]CPX to the A1-adenosine receptor of DDT1 MF-2 (DDT) cells at a concentration of 10 uM.
The target in another assay is Adenosine receptor A1. Put plainly: Specific binding of [3H]CPX to the A1-adenosine receptor.
In assay [3] the target is T1, Adenosine receptor A1 (Homo sapiens) (UniProt P30542).
T1 sequence (whole entry): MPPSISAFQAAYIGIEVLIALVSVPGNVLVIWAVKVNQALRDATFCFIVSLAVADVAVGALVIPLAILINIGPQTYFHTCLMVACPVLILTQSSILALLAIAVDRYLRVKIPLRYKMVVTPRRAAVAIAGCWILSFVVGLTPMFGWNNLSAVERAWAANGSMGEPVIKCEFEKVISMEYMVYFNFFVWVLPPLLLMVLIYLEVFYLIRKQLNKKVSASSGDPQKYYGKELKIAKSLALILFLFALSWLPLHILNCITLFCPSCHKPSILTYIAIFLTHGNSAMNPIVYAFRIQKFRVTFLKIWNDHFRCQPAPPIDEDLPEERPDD
Put plainly: Loss of [3H]CPX binding to A1 adenosine receptor of DDT1 MF-2 (DDT) cells at 0.1 uM. In a few lines: (§1)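 DDT1 MF-2 monolayers, 1 day preconfluent, were exposed to xanthine in HBSS for 2 h at 37 °C, then washed 5 times (3 min each) in ligand-free HBSS. Membranes in 50 mM Tris-HCl pH 7.4 with 5 mM MgCl2 were incubated 2 h at room temperature with 0.06–4 nM [3H]CPX; 10 μM N6-cyclopentyladenosine defined nonspecific binding. Triplicate; Scatchard Bmax versus control.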

For assay [4], the target named is T2, Adenosine A2 receptor (Rattus norvegicus, UniProt P29276+P30543). Put plainly: Binding of [3H]NECA to A2 adenosine receptor (post-Xanthine). The class given is protein assay.
Assay [5] concerns the target T3, Adenosine A2 receptor (Rattus norvegicus) (UniProt P29276+P30543). Put plainly: Inhibition of [3H]NECA binding to A2 adenosine receptor of PC12 cell membranes at 50 uM. To be noted: PC-12. The gist of the method:
(§2)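 PC12 monolayers, 1 day preconfluent, were exposed to xanthine in HBSS for 2 h at 37 °C, then washed 7 times (3 min each) in ligand-free HBSS. Membranes in Tris-Mg pH 7.4 were bound 2 h at room temperature with 1–10 nM [3H]NECA plus adenosine deaminase; 10 μM NECA defined nonspecific binding. Triplicate; Scatchard Bmax compared with control.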

Assay [6] deals with T2, Adenosine A2 receptor. The assay can be described thus: Binding of [3H]NECA to A2 adenosine receptor of PC12 cell membranes. Particulars: pc-12. The gist of the method: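 PC12 cell membranes (0.1–0.2 mg protein) were incubated 2 h at room temperature in 50 mM Tris-HCl pH 7.4 with 5 mM MgCl2, 1 nM [3H]NECA, adenosine deaminase 2 units/mL, and 7–10 xanthine concentrations. Nonspecific binding was set with 10 μM NECA. Bound ligand was separated by filtration and counted by scintillation. Run in triplicate; IC50 from Hill plots.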

Assay [7] has as its target T3, Adenosine A2 receptor (Rattus norvegicus). The assay can be described thus: Loss of [3H]NECA binding to A2 adenosine receptor at 50 uM. Format: protein assay. In a few lines:
as §2

The target in assay [8] is T2, Adenosine A2 receptor. The assay can be described thus: Inhibition of [3H]NECA binding to A2 adenosine receptor of PC12 cell membranes. To be noted: pc-12.
For assay [9], the target named is T1, Adenosine receptor A1 (Homo sapiens). The assay can be described thus: Loss of [3H]CPX binding to A1 adenosine receptor of DDT1 MF-2 (DDT) cells at 0.05 uM. In a few lines: as §1
For assay [10] the target is unchanged. Put plainly: Loss of [3H]CPX binding to A1 adenosine receptor of DDT1 MF-2 (DDT) cells at 0.01 uM. The gist of the method: as §1
The test system of assay [11] is Adenosine receptor A1 (Mesocricetus auratus). The assay can be described thus: Loss of [3H]CPX binding to A1 adenosine receptor of DDT1 MF-2 (DDT) cells at 10 uM.
For assay [12], the target named is T1, Adenosine receptor A1 (Homo sapiens). The assay can be described thus: Percentage loss of [3H]- CPX binding in cells pretreated with a xanthine derivative at 50 uM. The gist of the method:
as §1

Assay [13] shares this target. Put plainly: Percent loss of [3H]CPX binding to A1 adenosine receptor of DDT1 MF-2 (DDT) cells 10 uM. In a few lines:
as §1

Each structure is given as a SMILES string. Bounds are passed on as bounds.

On to `CCCn1c(=O)c2nc(C3CCC(OC(=O)c4ccc(S(=O)(=O)F)cc4)C3)[nH]c2n(CCC)c1=O` (centres undefined), for which the Loss in assay [1] was determined as 16%.

In assay [2], `CCCn1c(=O)c2nc(CNC(=O)CBr)[nH]c2n(CCC)c1=O` gave a Loss of 17%.

As to `CCCn1c(=O)c2nc(CCCCCNC(=O)CBr)[nH]c2n(CCC)c1=O`, the Loss in [2] was 7%.

Compound `CCCn1c(=O)c2nc(C3CCCC3)[nH]c2n(CC(C)OC(=O)CBr)c1=O` (centres undefined) yielded a Loss in assay [1] of 0%.

In assay [2], `O=C(OCCCn1c(=O)c2nc(C3CCCC3)[nH]c2n(CCCOC(=O)c2ccc(S(=O)(=O)F)cc2)c1=O)c1ccc(S(=O)(=O)F)cc1` came in with a Loss of 50%.

As for `CCCn1c(=O)c2nc(CCCNC(=O)c3cccc(S(=O)(=O)F)c3)[nH]c2n(CCC)c1=O`, the Loss in assay [2] was determined as 30%.

On Adenosine receptor A1, `O=C(OCCCn1c(=O)c2[nH]c(C3CCCC3)nc2n(CCCOC(=O)c2ccc(S(=O)(=O)F)cc2)c1=O)c1ccc(S(=O)(=O)F)cc1` displayed a dissociation constant (Kd) of 0.82 nM.

Turning to `CCCn1c(=O)c2nc(CNC(=O)c3ccc(S(=O)(=O)F)cc3)[nH]c2n(CCC)c1=O`, the Loss is 72% in assay [1], 85% in assay [2], 25% in assay [3] and 0% in [5]. Besides, on Adenosine A2 receptor [4], the Kd came to 51 nM. Moreover, at Adenosine A2 receptor [6], the half-maximal inhibitory concentration (IC50) worked out at 49000 nM.

Turning to `CCCn1c(=O)c2[nH]c(CCCNC(=O)c3cccc(S(=O)(=O)F)c3)nc2n(CCC)c1=O`, the dissociation constant (Kd) on Adenosine receptor A1 was 0.86 nM.

In assay [7], `CCCn1c(=O)c2nc(CCCNC(=O)c3ccc(S(=O)(=O)F)cc3)[nH]c2n(CCC)c1=O` gave a Loss of 0%. In addition, the half-maximal inhibitory concentration (IC50) at Adenosine A2 receptor [8] is 26000 nM. The dissociation constant Kd at Adenosine A2 receptor [4] was determined as 43 nM.

Compound `CCCn1c(=O)c2nc(C3CCCC3)[nH]c2n(CCCOC(=O)c2cccc(S(=O)(=O)F)c2)c1=O` gave a Loss in assay [1] of 11%.

On to `CCCn1c(=O)c2nc(-c3ccc(Cl)c([N+](=O)[O-])c3)[nH]c2n(CCC)c1=O`, for which the Loss in [2] amounted to 0%.

For `CCCn1c(=O)c2[nH]c(C3CCCC3)nc2n(CC(C)OC(=O)CBr)c1=O` (centres undefined), binding on Adenosine receptor A1 was characterised by a dissociation constant (Kd) of 1.1 nM.

In the case of `CCCn1c(=O)c2nc(CCNC(=O)c3ccc(S(=O)(=O)F)cc3)[nH]c2n(CCC)c1=O`, in assay [2], the Loss came to 72%. In addition, the dissociation constant (Kd) on Adenosine receptor A1 came to 0.74 nM.

Take `CCCn1c(=O)c2nc(C3CCCC3)[nH]c2n(CCCOC(=O)c2ccc(S(=O)(=O)F)cc2)c1=O`: the IC50 at Adenosine A2 receptor [8] came to 9000 nM. Moreover, on Adenosine A2 receptor [4], the dissociation constant (Kd) worked out at 53 nM. Moreover, the Loss in assay [9] is 74%; in assay [10], 60%.

At Adenosine receptor A1, `CCCn1c(=O)c2[nH]c(NC(=O)c3cccc(S(=O)(=O)F)c3)nc2n(CCC)c1=O` gave a Kd of 0.79 nM.

For `CCCn1c(=O)c2nc(CCNC(=O)CBr)[nH]c2n(CCC)c1=O`, the Loss in assay [2] was found to be 28%.

Take `CCCn1c(=O)n(CCCOC(=O)c2ccc(S(=O)(=O)F)cc2)c(=O)c2[nH]c(C3CCCC3)nc21`: the half-maximal inhibitory concentration (IC50) at Adenosine A2 receptor [8] is more than 100000 nM.

`CCCn1c(=O)c2nc(CNC(=O)c3ccccc3)[nH]c2n(CCC)c1=O` showed a Loss in assay [11] of 0%.

Regarding `CCCn1c(=O)c2nc(CCCCCN3C(=O)C=CC3=O)[nH]c2n(CCC)c1=O`, the Loss in [2] stood at 16%.

For the compound `CCCn1c(=O)c2nc(CNC(=O)c3cccc(S(=O)(=O)F)c3)[nH]c2n(CCC)c1=O`, the Loss in [7] came to 0%; in [12], 58%; in assay [13], 38%. Also, the concentration for half-maximal inhibition (IC50) on Adenosine A2 receptor [8] amounted to 45000 nM. In addition, the Kd at Adenosine A2 receptor [4] was 40 nM.

Consider `CCCn1c(=O)c2nc(NC(=O)c3ccc(S(=O)(=O)F)cc3)[nH]c2n(CCC)c1=O`, for which the Loss in assay [2] was found to be 88%. Moreover, binding on Adenosine receptor A1 was characterised by a dissociation constant (Kd) of 1.1 nM.

In assay [2], `CCCn1c(=O)c2nc(NC(=O)c3cccc(S(=O)(=O)F)c3)[nH]c2n(CCC)c1=O` returned a Loss of 54%.

One may read the Kd as the free concentration of one partner at which half of the binding sites on the other are occupied at equilibrium, for simple one-to-one binding. As usually defined, the IC50 is the point on the concentration scale where inhibition reaches its midpoint.

The values above are taken from ChEMBL document CHEMBL1127726, “Substituted 1,3-dipropylxanthines as irreversible antagonists of A1 adenosine receptors” (J Med Chem, 1994).
